Assay results reported in ChEMBL document CHEMBL4339193, “Phenotypic Screening-Based Identification of 3,4-Disubstituted Piperidine Derivatives as Macrophage M2 Polarization Modulators: An Opportunity for Treating Multiple Sclerosis” (J Med Chem, 2019).
Active and inactive are the calls of the source. The calls are words filed in the database; no cut-off is given here.

Assays:
RAW264.7 [1] = test: Modulation of M1 polarization in mouse RAW264.7 cells assessed as change in Mcp1 mRNA expression at 300 nM measured after 24 hrs by qRT-PCR analysis relative to control; assay type: functional, cell-based; details: RAW264.7, 24 h, read-out: FC
In short: (§1)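 RAW264.7 cells (DMEM, 10% FBS) exposed 24 h to 300 nM compound alone; LPS 50 ng/ml as positive control. Mcp1 mRNA by qRT-PCR; fold change = dosed group level / control group level.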

RAW264.7 [2] = test: Modulation of M2 polarization in mouse RAW264.7 cells assessed as change in Arg1 mRNA expression at 300 nM measured after 24 hrs by qRT-PCR analysis relative to control; assay type: functional
In short: (§2)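 RAW264.7 cells (DMEM, 10% FBS) given 300 nM compound for 24 h; IL-4 20 ng/ml as positive control. Arg1 mRNA measured by qRT-PCR; fold change = expression in dosed group / expression in untreated control.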

RAW264.7 [3] = test: Modulation of M2 polarization in mouse RAW264.7 cells assessed as up regulation of Arg1 mRNA expression at 300 nM measured after 24 hrs by qRT-PCR analysis; assay type: functional, cell-based; in short: as §2
RAW264.7 [4] = test: Modulation of M1 polarization in mouse RAW264.7 cells assessed as up regulation of Mcp1 mRNA expression at 300 nM measured after 24 hrs by qRT-PCR analysis; assay type: cell-based; details: raw264.7, 24 h, 0.3 µM; in short: as §1

Row | SMILES | fold induction at 0.3 µM (RAW264.7 [1]) | fold change (FC) (RAW264.7 [2]) | Activity (RAW264.7 [3]) | Activity (RAW264.7 [4])
1 | Cc1cc(-c2ccnn2C)cnc1C(=O)N[C@@H]1CNCC[C@H]1c1ccc(Cl)c(C(F)(F)F)c1.Cl | 1.37 | 0.4 | – | –
2 | O=C(NCC(c1ccccc1F)N1CCCC1)c1ccc(-c2cc[nH]n2)cc1 (stereo unspecified) | 1.34 | 1.09 | – | –
3 | Cl.Cn1ncc(Br)c1-c1ccc(C(=O)N[C@@H]2CNCC[C@H]2c2ccc(F)c(F)c2)cn1 | 1.32 | 0.56 | – | –
4 | COc1ccc(NC(=O)c2ccc(-c3ccnn3C)cc2F)cc1 | 2.16 | 3.86 | – | –
5 | Cl.O=C(N[C@@H]1CNCC[C@H]1c1cccc(F)c1)c1ccc(F)cc1 | 1.64 | 0.91 | – | –
6 | Cl.Cn1ncc(Cl)c1-c1ccc(C(=O)N[C@@H]2CNCC[C@H]2c2ccc(F)c(F)c2)cc1Cl | 1.16 | 1.72 | – | –
7 | Cc1ccc(C(=O)N[C@@H]2CNCC[C@H]2c2cccc(F)c2)o1.Cl | 1.89 | 1.76 | – | –
8 | COc1ccccc1C(=O)N[C@@H]1CNCC[C@H]1c1cccc(F)c1.Cl | 1.42 | 1.32 | – | –
9 | Cc1cc(-c2c(Br)cnn2C)cnc1C(=O)N[C@@H]1CNCC[C@H]1c1cccc(F)c1.Cl | 1.63 | 0.71 | – | –
10 | Cc1ccc(S(=O)(=O)N2CCN(c3nc4ccccc4nc3S(=O)(=O)c3ccc(F)cc3)CC2)cc1 | – | – | Active | –
11 | O=C(NCCN1CCC(c2ccccc2)C1)c1ccc(-c2cc[nH]n2)cc1 (stereo unspecified) | 1.86 | 2.22 | – | –
12 | Cl.Cn1nccc1-c1ccc(C(=O)N[C@@H]2CNCC[C@H]2c2ccc(Cl)c(C(F)(F)F)c2)cc1Cl | 1.49 | 5.08 | – | –
13 | CC(C)C[C@H](NC(=O)[C@H](Cc1ccccc1)NC(=O)C[C@H](NC(=O)c1ccc2ccccc2c1)c1ccccc1)C(=O)[C@]1(C)CO1 | – | – | Active | –
14 | COc1ccc(S(=O)(=O)Nc2ccc(OC)c(-c3ccc(O)cc3)c2)cc1 | – | – | Active | –
15 | Cl.Cn1nccc1-c1ccc(C(=O)N[C@H]2CNCC[C@@H]2c2cccc(F)c2)c(F)c1 | 1.76 | 0.31 | – | –
16 | Cl.Cn1ncc(Br)c1-c1ccc(C(=O)N[C@@H]2CNCC[C@H]2c2cccc(F)c2)cc1Cl | 2.05 | 10.12 | – | –
17 | Cl.Cn1nccc1C(=O)N[C@@H]1CNCC[C@H]1c1cccc(F)c1 | 2.05 | 1.62 | – | –
18 | Cl.Cn1ncc(Cl)c1-c1ccc(C(=O)N[C@@H]2CNCC[C@H]2c2ccc(Cl)c(C(F)(F)F)c2)c(F)c1 | 3.54 | 10.33 | – | –
19 | Cc1cc(C(=O)N[C@@H]2CNCC[C@H]2c2ccc(Cl)c(C(F)(F)F)c2)ccc1-c1c(Cl)cnn1C.Cl | 4.85 | 1.82 | – | –
20 | Cc1ccc([C@@H]2CN(C(=O)c3ccc(-c4ccn[nH]4)cc3)C[C@H]2N(C)C)cc1 | 1.24 | 4.85 | – | –
21 | COc1cccc(-c2noc(-c3nn(-c4ccc(Cl)cc4)c4ccccc34)n2)c1 | – | – | Active | –
22 | Cn1nccc1-c1ccc(C(=O)N[C@@H]2CNCC[C@H]2c2ccc(F)c(F)c2)cc1.O=C(O)C(O)C(O)C(=O)O | 0.9 | 3.42 | – | –
23 | Cc1cc(C(=O)N[C@@H]2CNCC[C@H]2c2cccc(F)c2)ccc1-c1c(Br)cnn1C.Cl | 1.89 | 6.54 | – | –
24 | O=C(NCCN1CCC(c2ccccc2)CC1)c1ccc(-c2cc[nH]n2)cc1 | 2.14 | 3.92 | – | –

Row | SMILES | fold induction at 0.3 µM (RAW264.7 [1]) | fold change (FC) (RAW264.7 [2]) | Activity (RAW264.7 [3]) | Activity (RAW264.7 [4])
25 | Cl.Cn1nccc1-c1ccc(C(=O)N[C@@H]2CNCC[C@H]2c2ccc(F)c(F)c2)cn1 | 1.23 | 0.85 | – | –
26 | Cl.O=C(N[C@@H]1CNCC[C@H]1c1cccc(F)c1)c1ccccc1F | 1.72 | 1.01 | – | –
27 | CCNC(=O)c1ccc(-c2ccnn2C)cc1F | 1.83 | 2.31 | – | –
28 | O=C(NCCN1CCCC(c2ccccc2)C1)c1ccc(-c2ccn[nH]2)cc1 (stereo unspecified) | 1.52 | 1.48 | – | –
29 | O=C(Nc1n[nH]c(=O)c2ccccc12)c1cccc(C(=O)N2CCN(C(=O)C3CC3)CC2)c1 | – | – | Active | –
30 | Cn1nccc1C(=O)N1CC(c2cc(F)cc(F)c2)C2[C@H]1C1CCN2CC1 (single isomer, unassigned) | 1.4 | 1.16 | – | –
31 | Cl.Cn1ncc(Br)c1-c1ccc(C(=O)N[C@@H]2CNCC[C@H]2c2cccc(F)c2)nc1 | 1.14 | 0.78 | – | –
32 | Cc1ccc(C(=O)N[C@@H]2CNCC[C@H]2c2cccc(F)c2)s1.Cl | 1.54 | 1.44 | – | –
33 | Cl.Cn1ncc(Cl)c1-c1ccc(C(=O)N[C@@H]2CNCC[C@H]2c2ccc(F)c(F)c2)cc1 | 1.5 | 1.97 | – | –
34 | Cl.Cn1nccc1-c1ccc(C(=O)N[C@@H]2CNCC[C@H]2c2cccc(F)c2)c(F)c1 | 1.54 | 10.05 | Active | Non-Toxic
35 | CN(CC1Cc2ccccc2CN1C)C(=O)c1ccc(-c2ccn[nH]2)cc1 (stereo unspecified) | 1.14 | 2.35 | – | –
36 | Cc1cc(C(=O)N[C@@H]2CNCC[C@H]2c2cccc(F)c2)ccc1-c1c(Cl)cnn1C.Cl | 2.44 | 8.35 | – | –
37 | Cl.Cn1nccc1-c1ccc(C(=O)N[C@H]2CCCNC2)c(F)c1 | 2.26 | 2.11 | – | –
38 | Cl.Cn1ncc(Cl)c1-c1ccc(C(=O)N[C@@H]2CNCC[C@H]2c2ccc(F)c(F)c2)cn1 | 1.01 | 0.27 | – | –
39 | CCN(CC)C(=O)c1ccc(-c2ccnn2C)cc1F | 1.97 | 1.96 | – | –
40 | Cn1ncc(Br)c1-c1ccc(C(=O)N[C@@H]2CNCC[C@H]2c2ccc(F)c(F)c2)cc1.O=C(O)C(O)C(O)C(=O)O | 1.77 | 2.27 | – | –
41 | Cc1cc(-c2ccnn2C)cnc1C(=O)N[C@@H]1CNCC[C@H]1c1cccc(F)c1.Cl | 1.99 | 0.95 | – | –
42 | Cn1nccc1C(=O)N1C[C@@H](c2cc(F)cc(F)c2)[C@@H]2[C@H]1C1CCN2CC1 | 1.95 | 2.22 | – | –
43 | Cn1nccc1-c1ccc(C(=O)Nc2ccc(F)cc2)c(F)c1 | 2.01 | 1.63 | – | –
44 | Cl.Cn1nccc1-c1ccc(C(=O)N[C@@H]2CNCC[C@H]2c2ccc(F)c(F)c2)c(F)c1 | 0.39 | 3.99 | – | –
45 | Cl.Cn1ncc(Cl)c1-c1ccc(C(=O)N[C@@H]2CNCC[C@H]2c2ccc(Cl)c(C(F)(F)F)c2)cc1 | 5.08 | 2.82 | – | –
46 | CC(=O)N[C@@H]1Cc2ccccc2[C@H]1NC(=O)c1cn[nH]c1-c1cccc(F)c1 | 2.14 | 0.8 | – | –
47 | O=C1NCCN(C(=O)c2ccc(-c3cc[nH]n3)cc2)C1Cc1ccccc1 (stereo unspecified) | 1.53 | 1.33 | – | –
